TRPC4 block – blocks the mouse TRPC4 cation channel; Q9QUQ5; actives 0.39% (n = 300,000); HEK293 TRPC4beta/mu-opioid, DAMGO-evoked Fluo4 calcium flux; active compounds read low; B-score at 10 µM;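 active = B-score over 3 SD under the library average, no early fluorescence shift, positive overall ratio signal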
Target sequence (Q9QUQ5 whole entry, looked up): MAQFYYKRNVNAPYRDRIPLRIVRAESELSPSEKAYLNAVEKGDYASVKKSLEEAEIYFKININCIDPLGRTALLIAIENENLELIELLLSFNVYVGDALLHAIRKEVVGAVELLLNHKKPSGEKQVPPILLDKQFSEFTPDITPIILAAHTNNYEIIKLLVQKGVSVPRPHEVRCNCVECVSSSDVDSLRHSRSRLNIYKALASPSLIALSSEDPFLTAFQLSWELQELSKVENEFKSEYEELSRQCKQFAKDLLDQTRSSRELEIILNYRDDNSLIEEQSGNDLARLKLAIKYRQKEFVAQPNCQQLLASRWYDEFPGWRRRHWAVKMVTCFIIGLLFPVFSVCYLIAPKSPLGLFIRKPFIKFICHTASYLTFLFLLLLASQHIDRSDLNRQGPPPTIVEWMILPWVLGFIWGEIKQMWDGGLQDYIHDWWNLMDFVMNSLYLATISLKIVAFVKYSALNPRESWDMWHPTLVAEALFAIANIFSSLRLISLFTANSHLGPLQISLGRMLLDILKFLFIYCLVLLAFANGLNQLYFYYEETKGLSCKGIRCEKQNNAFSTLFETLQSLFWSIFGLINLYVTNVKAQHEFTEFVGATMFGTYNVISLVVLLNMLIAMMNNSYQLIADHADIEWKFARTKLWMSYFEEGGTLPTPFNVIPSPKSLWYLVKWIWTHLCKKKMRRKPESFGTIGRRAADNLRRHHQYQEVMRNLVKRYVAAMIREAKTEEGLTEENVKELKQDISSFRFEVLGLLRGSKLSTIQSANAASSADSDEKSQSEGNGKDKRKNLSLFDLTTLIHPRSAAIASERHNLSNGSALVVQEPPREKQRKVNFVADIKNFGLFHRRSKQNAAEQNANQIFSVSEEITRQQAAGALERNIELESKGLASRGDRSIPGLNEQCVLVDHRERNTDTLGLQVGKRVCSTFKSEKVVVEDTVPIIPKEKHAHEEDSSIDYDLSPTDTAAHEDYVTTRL
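Assay system: TRPC4beta/mu-opioid receptor HEK293 cell line; compound dosing: single concentration per test compound; detection: Fluo4 Ca2+ flux fluorescence; evaluation: per-well B score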
TRPC6 act – mouse TRPC6 channel activation; Q61143; HEK293-TRPC6 membrane potential dye fluorescence; active compounds read high; B-score at 10 µM; actives 0.13% (n = 310,000); AID 2550;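 active = B-score of the integrated fluorescence ratio above library mean plus 3 SD, and starting fluorescence ratio within library mean plus 5 SD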;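 also: higher score means more depolarization so channel activation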
TRPC4 PAM – TRPC4 (mouse) allosteric potentiation. Q9QUQ5. HEK293 TRPC4beta/mu-opioid, DAMGO EC20, Fluo-4 Ca2+ flux; active compounds read high. B-score at 10 µM. actives 0.42% (n = 310,000). AID 2227;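 active = B-score of calcium response area above 5 SD of library B-scores, with initial fluorescence ratio within 5 SD of library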
TRPC6 inh – mouse TRPC6 channel inhibition; HEK293-TRPC6, membrane potential dye, ACh-evoked depolarization; active compounds read low; B-score at 10 µM; AID 2553; actives 1.1% (n = 310,000);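 active = B-score under library mean minus 3 SD, initial fluorescence not abnormally high, positive integrated signal ratio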;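 also: B-score derived from integrated fluorescence ratio over the kinetic read; more negative B-score means stronger inhibition of depolarization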
TRPC4 act – opens the mouse TRPC4 cation channel; AID 2237; actives 0.49% (n = 310,000); HEK293 TRPC4beta/mu-opioid, Fluo4 calcium fluorescence; active compounds read high; Q9QUQ5; B-score at 10 µM;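 active = B-score above 5 SD of library B-scores, and initial fluorescence ratio not above library mean plus 5 SD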;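 also: positive B-score marks a calcium rise read as TRPC4 activation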
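Material: TRPC4beta and mu-opioid receptor HEK293 stable cells | Incubation: 45 min room-temperature Fluo4 loading, 110 s read | Detection: Kinetic Fluo4 calcium fluorescence | Measure: Integrated baseline-normalised fluorescence ratio, converted to per-well B score | Benchmarks: Low control buffer alone, high control maximal DAMGO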
TRPC4 sel inh 2 – mouse TRPC4 off-target activity of TRPC6 inhibitors, second screen. shares compounds with TRPC6 inh. HEK293 TRPC4/MOR, membrane potential dye fluorescence; channel activated by saturating DAMGO dose. inhibition, % at 10 µM. actives 42% (n = 920);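 active = compounds whose fluorescence signal differed from control wells by over 3 SD, either direction, in both duplicate plates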
TRPC4 spec – selectivity of TRPC6 inhibitors: effect on mouse TRPC4; HEK293 TRPC4/mu-opioid, membrane potential fluorescence; shares compounds with TRPC6 inh; activity change, negative = inhibition, % at 10 µM; actives 61% (n = 920);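 active = rise or fall in signal beyond 3 SD of buffer-only wells in both replicate plates, either sign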;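 also: integrated kinetic ratio of fluorescence range over baseline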
HEK293 MPD ctr 2-1 – second check of TRPC6 inhibitor effects in parental HEK293 cells; shares compounds with TRPC6 inh; parental HEK293 membrane potential dye fluorescence; maximal acetylcholine challenge after compound addition; signal change vs control, % at 10 µM; actives 31% (n = 920); AID 2779;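 active = membrane potential signal moving either way by over 3 SD of the maximum-effect control, in both duplicate plates, meaning non-specific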
HEK293 MPD ctr-1 – parental HEK293 nonspecific activity of TRPC6 inhibitors. shares compounds with TRPC6 inh. parental HEK293 membrane potential dye fluorescence. membrane potential signal change, % at 10 µM. actives 60% (n = 920). AID 2780;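 active = membrane potential signal shifting up or down by more than 3 SD of buffer-only wells, on both duplicate plates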
HEK293 MPD ctr-2 – checks TRPC6 modulator effects in parental HEK293 cells | shares compounds with TRPC6 inh | membrane potential dye fluorescence | membrane potential signal change, % at 10 µM | actives 51% (n = 2,400) | AID 488924;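 active = membrane potential signal moves up or down beyond 5 SD from buffer-only wells, on both duplicate plates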
HEK293 MPD ctr 2-2 – second counter-screen for TRPC6 modulators: effect in parental HEK293 cells; AID 488926; actives 14% (n = 2,400); shares compounds with TRPC6 inh; membrane potential dye fluorescence; after compound, maximal acetylcholine stimulation; inhibition, % at 10 µM;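 active = membrane potential signal drops by more than 5 SD from the mean control signal, in both duplicate plates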
TRPC4/MOR mod – mouse TRPC4 off-target activity of TRPC6 modulators. HEK293 TRPC4/mu-opioid, membrane potential fluorescence. shares compounds with TRPC6 inh. actives 69% (n = 2,400). percent change from control (negative = decrease, positive = increase), % at 10 µM. AID 488927;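 active = membrane potential signal moved up or down beyond 5 SD of buffer control wells, in both duplicate plates, actives on both sides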
TRPC4/MOR inh 2 – second selectivity test of TRPC6 modulators against mouse TRPC4; inhibition, % at 10 µM; shares compounds with TRPC6 inh; actives 55% (n = 2,400); HEK293 TRPC4/mu-opioid, membrane potential dye fluorescence; stimulated with maximal-effect DAMGO; AID 488928;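 active = drop in membrane potential signal beyond 5 SD of the control wells in both duplicate plates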;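 also: TRPC4 counter screen for TRPC6 hits run under conditions tuned for TRPC6 not TRPC4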
TRPC6 block conf – confirmation of mouse TRPC6 inhibitors. inhibition, % at 10 µM. HEK293-TRPC6, membrane potential dye, ACh-evoked depolarization. actives 43% (n = 3,300). shares compounds with TRPC6 inh. AID 488960;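 active = fluorescence ratio falls more than 5 SD below the full-stimulation control mean, in both duplicate runs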;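 also: integrated fluorescence ratio of peak minus minimum over baseline after agonist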
TRPC6 act conf – confirmation of mouse TRPC6 activators. shares compounds with TRPC6 inh. HEK293-TRPC6 membrane potential dye fluorescence, FDSS. activation, % at 10 µM. actives 11% (n = 2,800). AID 488961;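 active = ratio signal rise beyond 5 SD above unstimulated control wells' mean, seen in both duplicate runs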
Of the large screens only hits and unclear results are named; the others gave an inactive call (follow-up assays come after a bar, where shown). A selection: hits, their analogues and other compounds. The true share with any hit is near 2.3%.

CCN(CC)S(=O)(=O)c1ccc(OC)c(NC(=O)Cn2cnc3c2c(=O)n(C)c(=O)n3C)c1	none
COc1ccccc1N1CCN(C(c2cccs2)C(C)NC(=O)c2cccnc2)CC1 (stereo not given)	none
CCN(CC)CC(O)Cn1c(-c2cccc(Cl)c2)nc2cc(C)c(C)cc21 (stereo not given)	TRPC6 inh -6.5 | HEK293 MPD ctr-2 inactive | HEK293 MPD ctr 2-2 inactive | TRPC4/MOR mod inactive | TRPC4/MOR inh 2 74% | TRPC6 block conf 63% | TRPC6 act conf inactive
COC(=O)C(NC(=O)c1cccnc1Cl)C(C)C (stereo not given)	none
O=[N+]([O-])c1ccc(NC2CCN(Cc3ccccc3)CC2)c([N+](=O)[O-])c1	TRPC6 inh -6.7 | HEK293 MPD ctr-2 -90% | HEK293 MPD ctr 2-2 inactive | TRPC4/MOR mod -17% | TRPC4/MOR inh 2 52% | TRPC6 block conf inactive | TRPC6 act conf inactive
COc1ccc(-c2nn(-c3ccccc3C)cc2CNC(C)Cn2cncn2)cc1F (stereo not given)	none
CCCCCc1cc(=O)oc2c(C(CCN3CCCC(C)C3)c3ccc(N(C)C)cc3)c(OC)cc(OC)c12 (stereo not given)	none
Cc1nc2c(o1)CCc1ccccc1C2N1CCN(C)CC1 (stereo not given)	TRPC6 inh -9.4 | TRPC4 sel inh 2 inactive | TRPC4 spec 8.0% | HEK293 MPD ctr 2-1 -14% | HEK293 MPD ctr-1 11% | TRPC6 block conf 74%
NS(=O)(=O)c1ccc(NN=C2CCN(Cc3ccccc3)CC2)c([N+](=O)[O-])c1	TRPC4 PAM 17, TRPC6 inh -5.7 | HEK293 MPD ctr-2 inactive | HEK293 MPD ctr 2-2 inactive | TRPC4/MOR mod inactive | TRPC4/MOR inh 2 inactive | TRPC6 block conf inactive | TRPC6 act conf inactive
CC1CCC2(CC1)NC(=O)N(Cc1cccc(C(F)(F)F)c1)C2=O (stereo not given)	none
Cc1ccc(NC(=O)c2cc(S(=O)(=O)N(C)C)ccc2N2CCCC2)cc1F	none
Cc1ccc(N2C(=O)CCSC23C(=O)Nc2ccccc23)cc1 (stereo not given)	TRPC6 inh -6.7 | TRPC4 sel inh 2 inactive | TRPC4 spec inactive | HEK293 MPD ctr 2-1 inactive | HEK293 MPD ctr-1 inactive | TRPC6 block conf inactive | TRPC6 act conf inactive
Brc1ccc(N/N=C(/N=Nc2nn[nH]n2)c2ccccc2)cc1	TRPC4 block -6, TRPC6 inh -11 | HEK293 MPD ctr-2 -256% | HEK293 MPD ctr 2-2 inactive | TRPC4/MOR mod -44% | TRPC4/MOR inh 2 91% | TRPC6 block conf 65% | TRPC6 act conf inactive
Cc1ccc(-c2nc(NCCN3CCOCC3)c3ccccc3n2)cc1	TRPC6 inh -6.25 | HEK293 MPD ctr-2 -209.5% | HEK293 MPD ctr 2-2 inactive | TRPC4/MOR mod -37.5% | TRPC4/MOR inh 2 74.0% | TRPC6 block conf 62.5% | TRPC6 act conf inactive
Cc1ccc(S(=O)(=O)/N=C2/NC(=O)/C(=C/c3ccc(Br)o3)S2)cc1	none
O=C(CCn1cccn1)Nc1ccc2c(c1)OCO2	none
COc1cc(N2CCCC2)c(OC)cc1C=O	TRPC6 inh -7.9 | TRPC4 sel inh 2 inactive | TRPC4 spec inactive | HEK293 MPD ctr 2-1 250% | HEK293 MPD ctr-1 inactive | TRPC6 block conf inactive | TRPC6 act conf inactive
O=C(c1cccc(S(=O)(=O)N2CCCC2)c1)N1CCN(c2ccccc2F)CC1	none
CCCc1nc(N2CCOCC2)c(C#N)c2c1CCCC2	none
Cc1c(CCOC(=O)C23CC4CC(CC(C4)C2)C3)sc[n+]1Cc1ccccc1	TRPC6 inh -7.46 | TRPC4 sel inh 2 inactive | TRPC4 spec inactive | HEK293 MPD ctr 2-1 -9.5% | HEK293 MPD ctr-1 inactive | TRPC6 block conf 87.6% | TRPC6 act conf inactive
CC(=O)c1cnc(Nc2nc(C)c3ccc(C)cc3n2)nc1C	TRPC6 inh -5.7 | HEK293 MPD ctr-2 -154% | HEK293 MPD ctr 2-2 81% | TRPC4/MOR mod -20% | TRPC4/MOR inh 2 inactive | TRPC6 block conf inactive | TRPC6 act conf inactive
CN1CCN(c2nc(-c3ccc(Cl)cc3)cc(=O)[nH]2)CC1	none
COc1ccc(CNc2nc3ccccc3n2CCN2CCCCC2)cc1	none
O=C(OC1CCN(c2ncc(C(F)(F)F)cc2Cl)CC1)c1ccccc1	none
O=C(Cc1ccccc1)NC(NC(=O)Cc1ccccc1)c1cccc([N+](=O)[O-])c1	none
CN(C)CCCN(C(=O)c1ccco1)c1nc2ccc(Cl)cc2s1	TRPC6 inh -6.3 | HEK293 MPD ctr-2 -180% | HEK293 MPD ctr 2-2 inactive | TRPC4/MOR mod -35% | TRPC4/MOR inh 2 76% | TRPC6 block conf 50% | TRPC6 act conf inactive
CC1CCN(Cc2ccc(NC(=O)CC3Oc4ccccc4NC3=O)cc2)CC1 (stereo not given)	TRPC6 inh -10 | TRPC4 sel inh 2 inactive | TRPC4 spec inactive | HEK293 MPD ctr 2-1 -8.0% | HEK293 MPD ctr-1 inactive | TRPC6 block conf 81% | TRPC6 act conf inactive
CCN(CC)CCCNc1cc(C(F)(F)F)c(C#N)c2nc3ccccc3n12	TRPC6 inh -6.5 | HEK293 MPD ctr-2 inactive | HEK293 MPD ctr 2-2 66% | TRPC4/MOR mod -66% | TRPC4/MOR inh 2 71% | TRPC6 block conf 70% | TRPC6 act conf inactive
O=C1NC(Cc2c[nH]c3ccccc23)C(=O)N1Cc1ccc(CN2C(=O)NC(Cc3c[nH]c4ccccc34)C2=O)cc1 (stereo not given)	TRPC6 inh -5.3 | HEK293 MPD ctr-2 inactive | HEK293 MPD ctr 2-2 inactive | TRPC4/MOR mod inactive | TRPC4/MOR inh 2 inactive | TRPC6 block conf inactive | TRPC6 act conf inactive
